{
  "source": "ChEMBL document CHEMBL4665734",
  "about": "“Optimization of globomycin analogs as novel gram-negative antibiotics” (Bioorg Med Chem Lett, 2020)",
  "key": {"[1]": {"test": "Lipophilicity, logD of the compound at pH 7.4", "conditions": "buffer, pH 7.4, logD"}, "[2]": {"test": "Stability of the compound in human plasma assessed as parent compound remaining after 24 hrs", "assay_type": "ADME, cell-free", "conditions": "read-out: Stabilty", "summary_of_the_method": "(§1)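 Test compound incubated for 24 hour in human, rat or mouse plasma. Stability is reported as the percentage of parent compound remaining.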"}, "[3]": {"test": "Stability of the compound in mouse plasma assessed as parent compound remaining after 24 hrs", "assay_type": "ADME, cell-free", "conditions": "read-out: Stabilty", "summary_of_the_method": "as §1"}, "[4]": {"test": "Stability of the compound in rat plasma assessed as parent compound remaining after 24 hrs", "assay_type": "ADME, cell-free", "conditions": "read-out: Stabilty", "summary_of_the_method": "as §1"}, "[5]": {"test": "Protein binding in rat plasma", "assay_type": "ADME, cell-free", "conditions": "read-out: PPB (converted)"}, "[6]": {"test": "Protein binding in mouse plasma", "assay_type": "ADME, cell-free", "conditions": "read-out: PPB (converted)"}, "[7]": {"test": "Clearance in rat liver microsomes", "assay_type": "ADME, Microsome", "summary_of_the_method": "(§2)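 Intrinsic clearance in rat or mouse liver microsomes, expressed in mL/min/kg.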"}, "[8]": {"test": "Clearance in mouse liver microsomes", "assay_type": "ADME, Microsome", "summary_of_the_method": "as §2"}, "[9]": {"test": "Clearance in iv dosed mouse", "assay_type": "ADME, organism-based", "conditions": "in vivo"}, "[10]": {"test": "Half life in iv dosed mouse", "assay_type": "ADME, organism-based", "conditions": "in vivo"}, "Escherichia coli [11]": {"tested_on": "Escherichia coli", "test": "Inhibition of LspA in Escherichia coli CFT073imp4213 harboring outer membrane-permeable mutant assessed as inhibition of bacterial growth", "summary_of_the_method": "(§3)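 Read-out is the minimum inhibitory concentration, reported in µM.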"}, "Escherichia coli CFT073": {"tested_on": "Escherichia coli CFT073", "test": "Inhibition of LspA in wild type Escherichia coli CFT073 assessed as inhibition of bacterial growth", "summary_of_the_method": "as §3"}, "[12]": {"test": "Growth inhibition of Staphylococcus aureus USA300"}, "Enterobacter cloacae": {"tested_on": "Enterobacter cloacae", "test": "Inhibition of LspA in Enterobacter cloacae assessed as inhibition of bacterial growth"}, "Klebsiella pneumoniae": {"tested_on": "Klebsiella pneumoniae", "test": "Inhibition of LspA in Klebsiella pneumoniae assessed as inhibition of bacterial growth"}, "Pseudomonas aeruginosa": {"tested_on": "Pseudomonas aeruginosa", "test": "Inhibition of LspA in Pseudomonas aeruginosa assessed as inhibition of bacterial growth"}, "Acinetobacter baumannii": {"tested_on": "Acinetobacter baumannii", "test": "Inhibition of LspA in Acinetobacter baumannii assessed as inhibition of bacterial growth"}, "Jurkat": {"tested_on": "Jurkat", "test": "Cytotoxicity against human Jurkat cells", "assay_type": "cell-based", "summary_of_the_method": "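Jurkat cell growth assay. Result reported as antiproliferative EC50.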"}, "Escherichia coli [13]": {"tested_on": "Escherichia coli", "test": "In vivo inhibition of LspA in Escherichia coli 25922 infected in iv infused mouse neutropenic thigh infection model assessed as reduction in CFU infused for 20 hrs", "assay_type": "functional, organism-based", "conditions": "ATCC 25922", "summary_of_the_method": "(§4)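 Neutropenic mouse thigh model infected with E. coli 25922. Compound given by IV infusion over 20 hour. Average blood concentration was measured during the infusion, and thigh CFU was compared with vehicle-treated animals.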"}, "[14]": {"test": "Drug concentration in blood of iv dosed mouse infected with Escherichia coli 25922 infused for 20 hrs", "assay_type": "ADME, organism-based", "conditions": "read-out: Ct", "summary_of_the_method": "as §4"}, "[15]": {"test": "Protein binding in plasma of iv dosed mouse infected with Escherichia coli 25922 assessed as free fraction", "assay_type": "ADME, organism-based"}, "[16]": {"test": "Unbound drug concentration in plasma of iv dosed mouse infected with Escherichia coli 25922", "assay_type": "ADME, organism-based", "conditions": "in vivo", "summary_of_the_method": "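Same infected neutropenic mouse thigh model (E. coli 25922, 20 hour IV infusion). Unbound concentration was derived from the average blood concentration and the free fraction in mouse plasma.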"}, "[17]": {"tested_on": "Escherichia coli ATCC 25922", "test": "Inhibition of LspA in wild type Escherichia coli 25922 assessed as inhibition of bacterial growth", "summary_of_the_method": "as §3"}},
  "note": "Active and inactive are the calls of the source. The rule behind the calls is not given here. Starred links: 1 amine or outer side, 2 acyl side, 3 side chain; linkers in the order of their positions; H or OH if unused. Non-standard residues stand in square brackets, D forms with d. Residues, ends and D or L forms follow the SMILES beside them. *: point of attachment. X1 = CCCCCC[C@@H](OC[C@@H](C)N[*:1])[C@@H](C)C(=O)[*:2]; Gly(cHept) = N[C@H](C(=O)O)C1CCCCCC1; NMeNva = CCC[C@H](NC)C(=O)O; X2 = NC[C@H]1C[C@H](*)C1; Dap = NC[C@H](N)C(=O)O",
  "data": [
    {"smiles": "CCCCCC[C@H]1OC[C@@H](C)NC(=O)[C@H](CO[C@H]2C[C@H](CN)C2)NC(=O)[C@H](CN)NC(=O)[C@H](C2CCCCCC2)NC(=O)[C@H](CCC)N(C)C(=O)[C@@H]1C", "note": "(cyclo([Dap]S(X2)[X1][NMeNva][Gly(cHept)]))", "values": [
      {"measurement": "logD", "setting": "[1]", "result": 1.6},
      {"measurement": "remaining at 24 h", "setting": "[2]", "result": 98, "unit": "%"},
      {"measurement": "remaining at 24 h", "setting": "[3]", "result": 101, "unit": "%"},
      {"measurement": "remaining at 24 h", "setting": "[4]", "result": 96, "unit": "%"},
      {"measurement": "fraction unbound", "setting": "[5]", "result": 0.033},
      {"measurement": "fraction unbound", "setting": "[6]", "result": 0.011},
      {"measurement": "CLhep predicted", "setting": "[7]", "result": 20, "unit": "mL/min/kg"},
      {"measurement": "CLhep predicted", "setting": "[8]", "result": 43, "unit": "mL/min/kg"},
      {"measurement": "clearance", "setting": "[9]", "result": 2.9, "unit": "mL/min/kg"},
      {"measurement": "half-life", "setting": "[10]", "result": 4, "unit": "h"},
      {"measurement": "MIC", "setting": "Escherichia coli [11]", "result": 0.048, "unit": "µM"},
      {"measurement": "MIC", "setting": "Escherichia coli CFT073", "result": 3.1, "unit": "µM"},
      {"measurement": "MIC", "setting": "[12]", "result": 50, "unit": "µM"},
      {"measurement": "MIC", "setting": "Enterobacter cloacae", "result": 6.3, "unit": "µM"},
      {"measurement": "MIC", "setting": "Klebsiella pneumoniae", "result": 18, "unit": "µM"},
      {"measurement": "MIC", "setting": "Pseudomonas aeruginosa", "result": 100, "unit": "µM"},
      {"measurement": "MIC", "setting": "Acinetobacter baumannii", "result": 18, "unit": "µM"},
      {"measurement": "EC50", "setting": "Jurkat", "result": "> 100", "unit": "µM"},
      {"measurement": "Activity", "setting": "Escherichia coli [13]", "result": "inactive"},
      {"measurement": "concentration at 20 h", "setting": "[14]", "result": 27, "unit": "µM"},
      {"measurement": "fraction unbound", "setting": "[15]", "result": 0.011},
      {"measurement": "Cp(f)", "setting": "[16]", "result": 0.3, "unit": "µM"},
      {"measurement": "MIC", "setting": "[17]", "result": 3.1, "unit": "µM"}
    ]}
  ]
}
